Test [1] has as its system MEC1. As to the kind of experiment: Cytotoxicity against human MEC1 cells assessed as induction of cell death at 200 uM after 6 hrs by annexin V/propidium iodide staining based flow cytometric analysis relative to control. The format is functional. (A flow cytometer gives signals particle by particle.)
Test [2] has as its target T1, Leukocyte surface antigen CD47 (Homo sapiens, UniProt Q08722). In words: Binding affinity to CD47 in biotinylated human MEC1 cell membranes by biolayer interferometry. In short, it runs like this: (§1)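 Biotinylated membrane preparations from MEC-1 cells were loaded onto SuperStreptavidin biosensors. Binding was measured by bilayer interferometry (Octet RED96) in PBS with 0.2% BSA and 1% DMSO at 30 °C. Affinities are given as apparent Kd estimates.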

The subject of test [3] is MEC1. In words: Cytotoxicity against human MEC1 cells assessed as induction of cell death at 300 uM after 6 hrs by annexin V/propidium iodide staining based flow cytometric analysis relative to control. Type of test: functional.
Test [4] deals with T1, Leukocyte surface antigen CD47. As to the kind of experiment: Binding affinity to CD47 in biotinylated human MEC1 cell membranes at 300 uM by biolayer interferometry. In short, it runs like this: as §1
Background: Biolayer interferometry detects binding as a change in optical thickness at a sensor tip.

Test [5] has as its system MEC1. In words: Induction of cell death in human MEC1 cells at 50 uM in presence of ryanodine inhibitor dantrolene/PLCgamma1 inhibitor U73122/IP3R inhibitor 2-APB by annexin V-APC/propidium iodide staining based flow cytometric analysis. The format is functional. In short, it runs like this:
(§2)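 Peptide was then added at 5 or 50 μM in serum-free medium for 2 h. Cell death was read by Ann-V/PI flow cytometry and normalized to each peptide's control to give an index. Mean ± SD of at least two experiments.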

The test system of test [6] is A549. As to the kind of experiment: Induction of cell death in human A549 cells at 100 uM administered 30 mins post Q-VD-OPh treatment in serum-free medium by propidium iodide staining based flow cytometric analysis. Type of test: functional.
For test [7], the system named is A549. In words: Induction of cell death in human A549 cells assessed as reduction in cell index at 200 uM measured every minute for first 2 hrs followed by every hour for 24 hrs by RTCA analysis. The format is functional, cell-based.
Test [8] relates to A549. In words: Induction of cell death in human A549 cells at 100 uM in presence of ryanodine inhibitor dantrolene/PLCgamma1 inhibitor U73122/IP3R inhibitor 2-APB by annexin V-APC/propidium iodide staining based flow cytometric analysis. The format is functional. The method in brief:
(§3)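 Peptide was then added at 10 or 100 μM in serum-free medium for 6 h. Cell death was read by Ann-V/PI flow cytometry and trypan blue counting. A cell death index was obtained by normalizing to each peptide's control. Mean ± SD of two experiments.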

Test [9] relates to MEC1. As to the kind of experiment: Induction of cell death in human MEC1 cells at 50 uM in presence of extracellular calcium chelator BAPTA administered 30 mins post BAPTA treatment in serum-free medium by Annexin V-APC/propidium iodide staining based flow cytometric analysis. Type of test: functional.
The target of test [10] is T1, Leukocyte surface antigen CD47. As to the kind of experiment: Agonist activity at CD47 in human MEC1 cells assessed as activation of PLCgamma1-induced calcium-mediated caspase-independent cell death at 200 uM after 2 hrs by microscopic method. Type of test: cell-based. The method in brief: (§4)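 MEC-1 CLL cells kept in Advanced RPMI 1640 with 10% FCS, 2 mM L-glutamine and penicillin–streptomycin. Cells were treated with peptide in complete medium for 2 h, then examined by light microscopy at 20X for morphology and cell aggregation.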

The subject of test [11] is MEC1. As to the kind of experiment: Induction of cell death in human MEC1 cells at 50 uM in presence of caspase inhibitor Q-VD-OPH administered 30 mins post Q-VD-OPH treatment in serum-free medium by Annexin V-APC/propidium iodide staining based flow cytometric analysis. Type of test: functional.
Test [12] deals with MEC1. In words: Induction of cell aggregation in human MEC1 at 200 uM after 2 hrs by microcopic method. Type of test: functional, cell-based. The method in brief: as §4
Test [13] relates to A549. As to the kind of experiment: Induction of cell death in human A549 cells at 100 uM in presence of IP3R inhibitor 2-APB administered 1 hr post 2-APB treatment in serum-free medium by annexin V-APC/propidium iodide staining based flow cytometric analysis. Type of test: functional. The method in brief: as §3
In test [14] the test system is A549. In words: Disruption of membrane integrity in human A549 cells assessed as increase in adenylate kinase release at 200 uM by ToxiLight bioassay. Type of test: functional, cell-based.
For test [15], the system named is A549. As to the kind of experiment: Induction of cell death in human A549 cells at 100 uM in presence of PLCgamma1 inhibitor U73122 administered 1 hr post U73122 treatment in serum-free medium by annexin V-APC/propidium iodide staining based flow cytometric analysis. Type of test: functional. The method in brief:
as §3

For test [16], the system named is A549. As to the kind of experiment: Induction of cell death in human A549 cells at 100 uM in presence of extracellular calcium chelator BAPTA administered 30 mins post BAPTA treatment in serum-free medium by annexin V-APC/propidium iodide staining based flow cytometric analysis. Type of test: functional.
The subject of test [17] is A549. In words: Cytotoxicity against human A549 cells assessed as induction of cell death after 6 hrs by annexin V-APC/propidium iodide staining based flow cytometric analysis. The format is functional. As to conditions: A549, 6 h, read-out: LC50 (the source's name). In short, it runs like this: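 A549 cells kept in Advanced RPMI 1640 with 10% fetal calf serum, 2 mM L-glutamine and penicillin–streptomycin. Peptides at the indicated concentrations in this complete medium for 6 h. Cells stained with Ann-V-APC (0.1 μg/mL) and PI (0.5 μg/mL), then read by flow cytometry. Values are means ± SD of two independent experiments.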

For test [18], the system named is A549. As to the kind of experiment: Induction of cell death in human A549 cells at 100 uM in presence of ryanodine inhibitor dantrolene administered 1 hr post dantrolene treatment in serum-free medium by annexin V-APC/propidium iodide staining based flow cytometric analysis. The format is functional. In short, it runs like this: as §3
The subject of test [19] is MEC1. As to the kind of experiment: Induction of cell death in human MEC1 cells at 50 uM in presence of ryanodine inhibitor dantrolene administered 1 hr post dantrolene treatment in serum-free medium by annexin V-APC/propidium iodide staining based flow cytometric analysis. The format is functional. In short, it runs like this:
as §2

Test [20] concerns MEC1. As to the kind of experiment: Cytotoxicity against human MEC1 cells assessed as induction of cell death after 2 hrs by annexin V/propidium iodide staining based flow cytometric analysis. The format is functional. As to conditions: MEC1, 2 h, read-out: LC50 (the source's name). The method in brief:
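MEC-1 CLL cells (TP53-dysfunctional) maintained in Advanced RPMI 1640 with 10% fetal calf serum, 2 mM L-glutamine and penicillin–streptomycin. Peptide treatment for 2 h in complete medium. Ann-V-APC (0.1 μg/mL) and PI (0.5 μg/mL) staining, read by flow cytometry. Cell death taken as the sum of AnnV+/PI- and AnnV+/PI+ events. Mean ± SD of at least three independent experiments.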

For test [21], the system named is MEC1. In words: Induction of cell death in human MEC1 cells at 50 uM in presence of PLCgamma1 inhibitor U73122 administered 1 hr post U73122 treatment in serum-free medium by annexin V-APC/propidium iodide staining based flow cytometric analysis. Type of test: functional. In short, it runs like this:
as §2

Test [22] has as its system MEC1. As to the kind of experiment: Induction of cell death in human MEC1 cells at 50 uM in presence of IP3R inhibitor 2-APB administered 1 hr post 2-APB treatment in serum-free medium by annexin V-APC/propidium iodide staining based flow cytometric analysis. Type of test: functional. In short, it runs like this: as §2

The record followed here is ChEMBL document CHEMBL4414552, “Homotrimerization Approach in the Design of Thrombospondin-1 Mimetic Peptides with Improved Potency in Triggering Regulated Cell Death of Cancer Cells” (J Med Chem, 2019).

Active and inactive are the calls of the source. The calls are words filed in the database; no cut-off is given here. Square brackets hold non-standard residues; d marks the D form. Peptide text beside a SMILES is read from it. NMeR = CN[C@@H](CCCNC(=N)N)C(=O)O

T1 sequence (Q08722 whole entry): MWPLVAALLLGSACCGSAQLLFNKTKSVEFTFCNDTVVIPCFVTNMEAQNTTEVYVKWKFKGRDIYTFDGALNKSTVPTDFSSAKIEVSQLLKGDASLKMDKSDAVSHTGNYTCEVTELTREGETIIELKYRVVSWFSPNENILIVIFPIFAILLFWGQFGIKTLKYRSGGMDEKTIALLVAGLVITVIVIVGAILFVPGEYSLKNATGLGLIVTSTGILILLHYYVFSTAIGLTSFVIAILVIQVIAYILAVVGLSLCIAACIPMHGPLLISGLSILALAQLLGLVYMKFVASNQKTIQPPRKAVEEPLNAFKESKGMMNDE

As to `CSCC[C@@H](C(=O)N[C@@H](Cc1c[nH]c2ccccc12)C(=O)N[C@@H](CCCCN)C(=O)N[C@H](CCCCN)C(=O)O)N(C)C(=O)[C@@H](NC(=O)[C@@H](NC(=O)[C@H](Cc1ccc(O)cc1)NC(=O)[C@H](Cc1ccccc1)NC(=O)[C@H](CCCNC(=N)N)NC(=O)[C@H](N)CCCCN)C(C)C)C(C)C`, the Activity in the test with MEC1 [1] amounted to 11%.
With `CC(C)[C@H](NC(=O)[C@H](Cc1ccc(O)cc1)NC(=O)[C@H](Cc1ccccc1)NC(=O)[C@H](CCCNC(=N)N)N(C)C(=O)[C@H](N)CCCCN)C(=O)N[C@H](C(=O)N[C@H](C(=O)N[C@@H](Cc1c[nH]c2ccccc12)C(=O)N[C@@H](CCCCN)C(=O)N[C@H](CCCCN)C(=O)O)C(C)C)C(C)C`, the Kd (in general, the constant that tells how readily two partners part at equilibrium) in [2] came out at 9.5 µM. Besides, the Activity with MEC1 [1] was 23%.
For `CC(C)C[C@H](NC(=O)[C@@H](NC(=O)[C@@H](NC(=O)[C@H](Cc1ccc(O)cc1)NC(=O)[C@H](Cc1ccccc1)NC(=O)[C@H](CCCNC(=N)N)N(C)C(=O)[C@H](N)CCCCN)C(C)C)C(C)C)C(=O)N[C@@H](Cc1c[nH]c2ccccc12)C(=O)N[C@@H](CCCCN)C(=O)N[C@H](CCCCN)C(=O)O` (H-[dK][NMeR]FYVVLWK[dK]-OH) the same measures were 15 µM and 26%.
In the case of H-KWVKYRVMFK-OH, the result (with MEC1 [3]; in test [2]; in the test on MEC1 [1]; in [4]) was inactive.
Consider `CC(C)[C@H](NC(=O)[C@H](Cc1ccc(O)cc1)NC(=O)[C@H](Cc1ccccc1)NC(=O)[C@H](CCCNC(=N)N)N(C)C(=O)[C@H](N)CCCCN)C(=O)N[C@H](C(=O)N[C@@H](Cc1ccc(O)cc1)C(=O)N[C@@H](Cc1c[nH]c2ccccc12)C(=O)N[C@@H](CCCCN)C(=O)N[C@H](CCCCN)C(=O)O)C(C)C`, for which, in [2], binding was characterised by a dissociation constant (Kd) of 13 µM. Further, the Activity in the test with MEC1 [1] amounted to 19%.
For `CC[C@H](C)[C@H](NC(=O)[C@@H](NC(=O)[C@@H](NC(=O)[C@H](Cc1ccc(O)cc1)NC(=O)[C@H](Cc1ccccc1)NC(=O)[C@H](CCCNC(=N)N)N(C)C(=O)[C@H](N)CCCCN)C(C)C)C(C)C)C(=O)N[C@@H](Cc1c[nH]c2ccccc12)C(=O)N[C@@H](CCCCN)C(=O)N[C@H](CCCCN)C(=O)O` the same measures were 17 µM and 25%.
For `CSCC[C@H](NC(=O)[C@@H](NC(=O)[C@@H](NC(=O)[C@H](Cc1ccc(O)cc1)NC(=O)[C@H](Cc1ccccc1)NC(=O)[C@H](CCCNC(=N)N)N(C)C(=O)[C@H](N)CCCCN)C(C)C)C(C)C)C(=O)N[C@@H](Cc1c[nH]c2ccccc12)C(=O)N[C@@H](CCCCN)C(=O)N[C@H](CCCCN)C(=O)O` the same measures were 21 µM and 54%.
On the same counts, the results for `CSCC[C@H](NC(=O)[C@@H](NC(=O)[C@@H](NC(=O)[C@H](Cc1ccc(O)cc1)NC(=O)[C@H](Cc1ccccc1)NC(=O)[C@H](CCCNC(=N)N)N(C)C(=O)[C@H](N)CCCCN)C(C)C)C(C)C)C(=O)N[C@@H](Cc1c[nH]c2ccccc12)C(=O)N(C)[C@@H](CCCCN)C(=O)N[C@H](CCCCN)C(=O)O` are 38 µM and 19%.
Consider `CCCC[C@H](NC(=O)[C@@H](NC(=O)[C@@H](NC(=O)[C@H](Cc1ccc(O)cc1)NC(=O)[C@H](Cc1ccccc1)NC(=O)[C@H](CCCNC(=N)N)N(C)C(C)=O)C(C)C)C(C)C)C(=O)N[C@@H](Cc1c[nH]c2ccccc12)C(=O)N[C@@H](CCCCN)C(N)=O`, for which binding in test [2] was put at a Kd of 20 µM. Moreover, the Activity in the test with MEC1 [1] is reported as 51%.
On the same counts, the results for `CSCC[C@H](NC(=O)[C@@H](NC(=O)[C@H](C(C)C)N(C)C(=O)[C@H](Cc1ccc(O)cc1)NC(=O)[C@H](Cc1ccccc1)NC(=O)[C@H](CCCNC(=N)N)NC(=O)[C@H](N)CCCCN)C(C)C)C(=O)N[C@@H](Cc1c[nH]c2ccccc12)C(=O)N[C@@H](CCCCN)C(=O)N[C@H](CCCCN)C(=O)O` are 36 µM and 11%.
Consider `CSCC[C@H](NC(=O)[C@@H](NC(=O)[C@@H](NC(=O)[C@H](Cc1ccc(O)cc1)NC(=O)[C@H](Cc1ccccc1)NC(=O)[C@H](CCCNC(=N)N)NC(=O)[C@H](N)CCCCN)C(C)C)C(C)C)C(=O)N[C@@H](Cc1c[nH]c2ccccc12)C(=O)N[C@@H](CCCCN)C(=O)N[C@H](CCCCN)C(=O)O`, for which the outcome in the test on MEC1 [5], in the test with A549 [6], in the test on A549 [8], with MEC1 [9], in the test on MEC1 [11] and in the test with MEC1 [12] was inactive. Further, the outcome in the test on A549 [13], in the test with A549 [15], in the test with A549 [16], with A549 [18], with MEC1 [19] and in the test with MEC1 [21] was inactive. Moreover, the result with MEC1 [22] was inactive. In addition, the outcome (in the test with A549 [7]; in test [10]; with A549 [14]) was Active. The Activity in the test with MEC1 [1] is 67%. Moreover, the CC50 with A549 [17] and in the test with MEC1 [20] was 200 µM each time.
`CSCC[C@H](NC(=O)[C@@H](NC(=O)[C@@H](NC(=O)[C@H](Cc1ccc(O)cc1)NC(=O)[C@H](Cc1ccccc1)NC(=O)[C@H](CCCNC(=N)N)NC(=O)[C@H](N)CCCCN)C(C)C)C(C)C)C(=O)N[C@@H](Cc1c[nH]c2ccccc12)C(=O)N(C)[C@@H](CCCCN)C(=O)N[C@H](CCCCN)C(=O)O` registered a Kd in test [2] of 48 µM. Also, the Activity with MEC1 [1] is listed as 20%.
